According to ChEMBL document CHEMBL1143410, “Antiviral and anti-inflammatory effects of rosmarinic acid in an experimental murine model of Japanese encephalitis” (Antimicrob Agents Chemother, 2007):
The source made the active and inactive calls. The rule behind the calls is not given here.

What was measured:
[1] = system: Mus musculus; experiment: Toxicity in BALB/c mouse assessed as behavioral activity at 25 mg/kg, ip twice daily; assay type: organism-based; parameters: dose 25 mg/kg, route intraperitoneal; conditions: in vivo
In short: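 Uninfected BALB/c mice (4–5 weeks, either sex; 15 per group) received RA alone, dissolved in PBS, at 25 mg/kg i.p. twice daily. Behavior was observed and compared with a PBS-injected control group.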

[2] = system: BV-2; experiment: Antiinflammatory activity in Japanese encephalitis virus GP78 infected mouse BV2 cells assessed as decrease in virus-induced IFN-gamma levels at 25 uM after 18 hrs by Western blot relative to control; assay type: functional
[3] = system: Japanese encephalitis virus; experiment: Antiviral activity against Japanese encephalitis virus GP78 infected BALB/c mouse assessed as reduction in mortality rate at 25 mg/kg, ip twice daily administered 1 day post viral-challenge; assay type: functional; parameters: scale not given: the % may be the effect or the level left; conditions: route intraperitoneal
In short: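 Survival was followed in infected BALB/c mice (4–5 weeks, either sex; 15 per group). Animals received RA in PBS at 25 mg/kg i.p. twice daily, from day 1 post-infection until the first untreated infected animal died. Symptoms (limb paralysis, tremor, piloerection, stiffening) were recorded alongside deaths.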

[4] = system: Mus musculus; experiment: Antiinflammatory activity in Japanese encephalitis virus GP78 infected BALB/c mouse assessed as decrease in virus-induced IL12 levels at 25 mg/kg, ip twice daily after 8 to 9 days relative to control; assay type: functional; conditions: route intraperitoneal
In short: (§1)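 BALB/c mice (4–5 weeks, either sex; 15 per group) were dosed with RA in PBS at 25 mg/kg i.p. twice daily, from day 1 after infection until the first untreated infected mouse died. IL-12, TNF-α, IFN-γ, MCP-1 and IL-6 in brain tissue lysates were quantified with a mouse cytometric bead array. Statistics used one-way ANOVA with Bonferroni post hoc comparisons.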

[5] = system: BV-2; experiment: Antiinflammatory activity in Japanese encephalitis virus GP78 infected mouse BV2 cells assessed as decrease in virus-induced IL6 levels at 25 uM after 18 hrs by Western blot relative to control; assay type: functional
[6] = system: BV-2; experiment: Antiinflammatory activity in Japanese encephalitis virus GP78 infected mouse BV2 cells assessed as decrease in virus-induced IL12 levels at 25 uM after 18 hrs by Western blot relative to control; assay type: functional
[7] = system: Mus musculus; experiment: Antiinflammatory activity in Japanese encephalitis virus GP78 infected BALB/c mouse assessed as decrease in phosphorylated NF-kappaB levels at 25 mg/kg, ip twice daily after 8 to 9 days relative to control; assay type: functional, organism-based; parameters: dose 25 mg/kg
In short: (§2)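 BALB/c mice (4–5 weeks, either sex; 15 per group) received RA dissolved in PBS at 25 mg/kg i.p. twice daily. Dosing began one day after infection and continued until the first untreated infected mouse died. Brain protein (10 μg) was Western blotted with pNF-κB, IκB-α and Cox-2 antibodies (1:1,000), using β-tubulin as loading reference and HRP chemiluminescence detection. Groups were compared by one-way ANOVA with Bonferroni post hoc tests.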

[8] = system: Mus musculus; experiment: Antiinflammatory activity in Japanese encephalitis virus GP78 infected BALB/c mouse assessed as decrease in Cox2 levels at 25 mg/kg, ip twice daily after 8 to 9 days relative to control; assay type: functional, organism-based; parameters: dose 25 mg/kg; in short: as §2
[9] = system: Japanese encephalitis virus; experiment: Antiviral activity against Japanese encephalitis virus GP78 infected BALB/c mouse assessed as reduction of activated microglia in mouse brain at 25 mg/kg, ip twice daily; assay type: functional, organism-based; parameters: dose 25 mg/kg
In short: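 RA was given at 25 mg/kg i.p. twice daily to infected BALB/c mice. Mice were perfused with PBS containing 7 U/ml heparin, then with 2.5% paraformaldehyde. Cryostat brain sections were stained for Iba-1, and star-shaped activated microglia were counted.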

[10] = system: BV-2; experiment: Antiinflammatory activity in Japanese encephalitis virus GP78 infected mouse BV2 cells assessed as decrease in virus-induced TNFalpha levels at 25 uM after 18 hrs by Western blot relative to control; assay type: functional
[11] = system: Mus musculus; experiment: Antiinflammatory activity in Japanese encephalitis virus GP78 infected BALB/c mouse assessed as decrease in virus-induced TNFalpha levels at 25 mg/kg, ip twice daily after 8 to 9 days relative to control; assay type: functional; conditions: route intraperitoneal; in short: as §1
[12] = system: Mus musculus; experiment: Antiinflammatory activity in Japanese encephalitis virus GP78 infected BALB/c mouse assessed as increase in IkappaB-alpha levels at 25 mg/kg, ip twice daily after 8 to 9 days relative to control; assay type: functional, organism-based; parameters: dose 25 mg/kg; in short: as §2
[13] = system: Mus musculus; experiment: Antiinflammatory activity in Japanese encephalitis virus GP78 infected BALB/c mouse assessed as decrease in virus-induced IFN-gamma levels at 25 mg/kg, ip twice daily after 8 to 9 days relative to control; assay type: functional; conditions: route intraperitoneal; in short: as §1
[14] = system: Mus musculus; experiment: Antiinflammatory activity in Japanese encephalitis virus GP78 infected BALB/c mouse assessed as decrease in virus-induced MCP1 levels at 25 mg/kg, ip twice daily after 8 to 9 days relative to control; assay type: functional; conditions: route intraperitoneal; in short: as §1
[15] = system: Japanese encephalitis virus; experiment: Antiviral activity against Japanese encephalitis virus GP78 infected BALB/c mouse assessed as inhibition of viral proteins in mouse brain at 25 mg/kg, ip twice daily after 8 to 9 days by immunoblot; assay type: functional, organism-based; parameters: dose 25 mg/kg
[16] = system: Mus musculus; experiment: Antiinflammatory activity in Japanese encephalitis virus GP78 infected BALB/c mouse assessed as decrease in virus-induced IL6 levels at 25 mg/kg, ip twice daily after 8 to 9 days relative to control; assay type: functional; conditions: route intraperitoneal; in short: as §1
[17] = system: BV-2; experiment: Antiinflammatory activity in Japanese encephalitis virus GP78 infected mouse BV2 cells assessed as decrease in virus-induced MCP1 levels at 25 uM after 18 hrs by Western blot relative to control; assay type: functional
[18] = system: Japanese encephalitis virus; experiment: Antiviral activity against Japanese encephalitis virus GP78 infected BALB/c mouse assessed as inhibition of viral mRNA transcript in mouse brain at 25 mg/kg, ip twice daily after 8 to 9 days; assay type: functional, organism-based; parameters: dose 25 mg/kg

**Q.** What does the source list for `O=C(/C=C/c1ccc(O)c(O)c1)O[C@H](Cc1ccc(O)c(O)c1)C(=O)O` [ROSMARINIC ACID]?
**A.** Activity [1]: Non-toxic; fold change (FC) [2]: 12; Activity [3]: 20%; fold change (FC) [4]: 5; fold change (FC) [5]: 12.5; fold change (FC) [6]: 13; Activity [7]: Active; Activity [8]: Active; Activity [9]: Active; fold change (FC) [10]: 14; fold change (FC) [11]: 18; Activity [12]: Active; fold change (FC) [13]: 6; fold change (FC) [14]: 100; Activity [15]: Active; fold change (FC) [16]: 9; fold change (FC) [17]: 25; Activity [18]: Active
